Measured values as given in publication PMC11718171 (Biophysics and Physicobiology, 2024).
One block for each molecule: values may come before it. Ends that are not written are not given here.

How the values were obtained:
[1] = test system: SNAP-CD86; assay: Orthogonality of labeling, SNAP-CD86-expressing cells; assay type: cell-based, human; conditions: 10 nM each, simultaneous labeling, HEK293
Summary of the method: (§1)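 HEK293A cells in DMEM with 5% FBS, seeded on coverslips and same-day transfected (Lipofectamine 3000, 1 µg total plasmid made up with pCAGGS) with LgBiT-, SNAP- or HaloTag-fused CD86 (1-277). Co-labeled with SF650-FiBiT, SNAP-cell TMR-star and Halo-JF549 in phenol red-free complete DMEM, 15 min, 37°C. Washed thrice, imaged in 0.01% BSA-HBSS. Bright spots counted against coverslip background.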

[2] = test system: Lg-CD86; assay: Orthogonality of labeling, Lg-CD86-expressing cells; assay type: cell-based, human; conditions: 10 nM each, simultaneous labeling, HEK293
Summary of the method: as §1

[3] = test system: LgBiT; conditions: in vitro, grating-coupled interferometry; ref [27]; cited from earlier work
[4] = Non-specific binding on coverslips; conditions: 10 nM, washed three times with complete phenol red-free DMEM, then BSA-HBSS
Summary of the method: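 No cells: fluorescent HiBiT or FiBiT peptide diluted in phenol red-free DMEM with 5% FBS, penicillin, streptomycin and glutamine. Added to a dish containing a glass coverslip and held 15 min at 37°C. Washed three times, mounted in a chamber in HBSS with 0.01% BSA, then imaged at single-molecule level for adsorbed bright spots.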

Molecule: CN(C)c1ccc2c(-c3cc(C(=O)NCc4ccc(COc5nc(N)nc6nc[nH]c56)cc4)ccc3C(=O)[O-])c3ccc(=[N+](C)C)cc-3oc2c1 [SNAP-TMR]
- labeling of SNAP-CD86-expressing cells [1]: labeled by SNAP-TMR ligand
- staining of Lg-CD86-expressing cells [2]: not by SNAP-TMR nor Halo-JF549

Molecule: HiBiT: HiBiT peptide (~1.3 kDa), NanoLuc fragment (VSGWRLFKKIS; also: TMR label, site not given here)
- on-time of LgBiT-HiBiT interaction [3]: ~ 12 min

- non-specific binding to coverslips [4]: greatly reduced the non-specific binding
Molecule: TMR-DYKDDDDKGDGSVSGWRLFKKIS [TMR-FiBiT]
